# Test results taken from ChEMBL document CHEMBL1137637, “Quinuclidine derivatives as potential antiparasitics” (Antimicrob Agents Chemother, 2007).
# Assays:
# Leishmania amazonensis [1] = experiment: Inhibition of sterol biosynthesis in Leishmania mexicana amazonensis promastigotes assessed as reduction in endogenous 5-dehydro episterol level at 0.3 uM after 96 hrs by gas-liquid chromatography; format: functional; set-up: scale not given: the % may be the effect or the level left
# Outline: (§1)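 Promastigotes grown in liver infusion-tryptose medium with lactalbumin and 10% fetal calf serum at 26°C, static; drug added at 0.5 × 10⁷ to 1 × 10⁷ cells/ml and cells exposed for 96 h. Total lipids extracted; neutral lipids separated from polar lipids by silicic acid column chromatography; free sterols quantified by capillary gas-liquid chromatography and mass spectrometry as mass % of total sterols.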
# [2] = system: Trypanosoma brucei rhodesiense; experiment: Trypanocidal activity against Trypanosoma brucei rhodesiense STIB 900 bloodstream form after 72 hrs by resazurin assay; format: functional, organism-based; details: STIB 900, 72 h
# Outline: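 T. b. rhodesiense STIB 900 bloodstream forms in MEM with 2-mercaptoethanol and 15% heat-inactivated horse serum, with serial drug dilutions. Incubated 72 h at 37°C in 5% CO2. Resazurin added for 2–4 h more, fluorescence read at ex 536/em 588 nm. IC50 from sigmoidal curve. Duplicate, with an independent repeat for actives.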
# Leishmania amazonensis [3] = experiment: Antileishmanial activity against Leishmania mexicana amazonensis promastigotes by trypan blue exclusion method; format: functional, organism-based
# Outline: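 L. mexicana amazonensis promastigotes cultured in liver infusion-tryptose medium with lactalbumin and 10% FCS at 26°C, unagitated. Cultures started at 2 × 10⁶ cells/ml and drug added at 0.5–1 × 10⁷ cells/ml. Density counted by electronic particle counter and hemocytometer. Viability by trypan blue exclusion. Triplicate growth experiments.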
# Leishmania amazonensis [4] = experiment: Inhibition of sterol biosynthesis in Leishmania mexicana amazonensis promastigotes assessed as reduction in exogenous cholesterol level at 0.3 uM after 96 hrs by gas-liquid chromatography; format: functional; set-up: scale not given: the % may be the effect or the level left; outline: as §1
# Squalene synthase = target: T1, Squalene synthase (Homo sapiens, UniProt P37268); experiment: Inhibition of human recombinant squalene synthase expressed in Escherichia coli BL21(DE3 pLysS) by liquid scintillation counter
# T1 sequence (P37268 whole entry): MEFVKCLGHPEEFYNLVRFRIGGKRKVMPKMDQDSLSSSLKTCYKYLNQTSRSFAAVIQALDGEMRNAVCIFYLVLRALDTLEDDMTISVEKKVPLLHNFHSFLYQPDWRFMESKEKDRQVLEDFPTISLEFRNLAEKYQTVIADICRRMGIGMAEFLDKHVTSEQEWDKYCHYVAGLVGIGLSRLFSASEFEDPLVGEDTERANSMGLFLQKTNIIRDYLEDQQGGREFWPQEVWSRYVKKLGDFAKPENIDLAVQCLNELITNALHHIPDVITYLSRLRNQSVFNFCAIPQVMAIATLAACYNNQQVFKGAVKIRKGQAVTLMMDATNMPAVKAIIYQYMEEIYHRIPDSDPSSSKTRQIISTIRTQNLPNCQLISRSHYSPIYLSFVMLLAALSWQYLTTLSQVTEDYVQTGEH
# Outline: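 Human SQS in extracts of E. coli BL21(DE3 pLysS) carrying pHSS16, assayed under the same conditions as the L. major enzyme. Buffer: phosphate pH 7.4, MgCl2, CHAPS, Tween 80, DTT, BSA, and NADPH with a regenerating system. Substrate 0.5 μM radiolabelled farnesyl pyrophosphate. Squalene band radioactivity counted by scintillation.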
# [5] = target: T2, Farnesyltransferase, putative (Leishmania major, UniProt Q4Q5W4); experiment: Inhibition of Leishmania major recombinant squalene synthase expressed in Escherichia coli by liquid scintillation counter
# T2 sequence (Q4Q5W4 whole entry): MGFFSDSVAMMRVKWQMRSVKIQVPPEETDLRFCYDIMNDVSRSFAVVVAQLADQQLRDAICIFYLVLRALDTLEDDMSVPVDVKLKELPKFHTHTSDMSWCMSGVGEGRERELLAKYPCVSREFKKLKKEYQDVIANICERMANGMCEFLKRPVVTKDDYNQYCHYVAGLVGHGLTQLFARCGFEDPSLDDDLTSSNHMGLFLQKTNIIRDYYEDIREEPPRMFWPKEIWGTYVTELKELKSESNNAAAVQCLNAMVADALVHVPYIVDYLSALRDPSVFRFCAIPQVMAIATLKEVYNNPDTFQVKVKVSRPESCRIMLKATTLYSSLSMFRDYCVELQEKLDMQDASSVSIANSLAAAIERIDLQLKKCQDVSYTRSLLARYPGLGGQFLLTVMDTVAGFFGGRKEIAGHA
# Outline: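 Soluble E. coli extract expressing L. major SQS truncated by 16 N-terminal and 40 C-terminal residues. Buffer: 50 mM phosphate pH 7.4, 20 mM MgCl2, 5 mM CHAPS, 1% Tween 80, 10 mM DTT, BSA, 0.25 mM NADPH, and a glucose-6-phosphate/G6PDH regenerating system. Substrate 0.5 μM radiolabelled farnesyl pyrophosphate. Squalene band counted by scintillation. IC50 from hyperbolic plot of five concentrations in duplicate, usually run twice.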
# Leishmania donovani = experiment: Antileishmanial activity against Leishmania donovani MHOM/ET/67/L82 axenic amastigotes after 72 hrs by resazurin assay; format: functional, organism-based; details: MHOM/ET/67/L82, 72 h
# Outline: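 L. donovani MHOM/ET/67/L82 amastigotes grown axenically at 37°C in synthetic minimal medium at pH 5.4 with 10% heat-inactivated FBS under 5% CO2. 1 × 10⁵ amastigotes per well with seven threefold dilutions, 30 to 0.041 μg/ml. After 72 h, resazurin added for 2–4 h more. Fluorescence read at ex 536/em 588 nm. IC50 taken from sigmoidal curve. Run in duplicate, with an independent repeat for actives.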
# Leishmania amazonensis [6] = experiment: Inhibition of sterol biosynthesis in Leishmania mexicana amazonensis promastigotes assessed as reduction in endogenous 5-dehydro episterol level at 0.1 uM after 96 hrs by gas-liquid chromatography; format: functional; set-up: scale not given: the % may be the effect or the level left
# Outline: (§2)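 L. mexicana promastigotes exposed to compound for 96 h. Total lipids extracted and neutral sterols separated from polar lipids by silicic acid column chromatography. Sterols analysed by TLC and by quantitative capillary gas-liquid chromatography with mass spectrometry. Composition expressed as mass % of free sterols, compared with untreated control.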
# L6 = experiment: Cytotoxicity against rat L6 cells after 72 hrs by resazurin assay; format: cell-based; details: L6, 72 h
# Outline: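 L-6 cells seeded at 4 × 10⁴ cells/ml in RPMI 1640 with 10% FBS and 2 mM L-glutamine. After 24 h, medium replaced with serial drug dilution and incubated for 72 h at 37°C in 5% CO2. Resazurin added for 2–4 h, fluorescence read at ex 536/em 588 nm. IC50 from sigmoidal curve. Duplicate, with an independent repeat for actives.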
# Leishmania amazonensis [7] = experiment: Inhibition of sterol biosynthesis in Leishmania mexicana amazonensis promastigotes assessed as reduction in endogenous episterol level at 0.1 uM after 96 hrs by gas-liquid chromatography; format: functional; set-up: scale not given: the % may be the effect or the level left; outline: as §2
# Leishmania amazonensis [8] = experiment: Inhibition of sterol biosynthesis in Leishmania mexicana amazonensis promastigotes assessed as reduction in endogenous episterol level at 0.3 uM after 96 hrs by gas-liquid chromatography; format: functional; set-up: scale not given: the % may be the effect or the level left; outline: as §1
# Trypanosoma cruzi = experiment: Antitrypanosomal activity against trypomastigotes of Trypanosoma cruzi Tulahuen C2C4 containing lacZ gene in rat L6 cells after 4 days by chlorophenol red-beta-D-galactopyranoside/Nonidet assay; format: functional, organism-based; details: Tulahuen C2C4, L6, 96 h
# Outline: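 L-6 rat myoblasts seeded at 2,000 cells/well in RPMI 1640 with 10% FBS and 2 mM L-glutamine. After 24 h, 5,000 T. cruzi Tulahuen C2C4 lacZ trypomastigotes added with serial drug dilution. Incubated at 37°C in 5% CO2 for 4 days. CPRG/Nonidet substrate added and colour read at 540 nm after 2–4 h. IC50 from sigmoidal curve. Duplicate determinations.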
# Plasmodium falciparum = experiment: Antiplasmodial activity after 48 hrs against chloroquine and pyrimethamine-resistant Plasmodium falciparum K1 in human erythrocytes by [3H]hypoxanthine uptake; format: functional, organism-based
# Outline: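 P. falciparum K1 in human red cells in RPMI 1640 with 5% Albumax, exposed to serial drug dilutions. Incubated 48 h at 37°C under reduced oxygen, then 0.5 μCi [³H]hypoxanthine per well for 24 h more. Cells harvested onto glass-fibre filters and counted by scintillation. Result expressed as % of untreated control, with IC50 from sigmoidal curve. Duplicate, plus an independent repeat for actives.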
# Leishmania amazonensis [9] = experiment: Inhibition of sterol biosynthesis in Leishmania mexicana amazonensis promastigotes assessed as reduction in exogenous cholesterol level at 0.1 uM after 96 hrs by gas-liquid chromatography; format: functional; set-up: scale not given: the % may be the effect or the level left; outline: as §2
# Leishmania amazonensis [10] = experiment: Inhibition of sterol biosynthesis in Leishmania mexicana amazonensis promastigotes assessed as reduction in exogenous cholesterol level at 1 uM after 96 hrs by gas-liquid chromatography; format: functional; set-up: scale not given: the % may be the effect or the level left; outline: as §2
# Leishmania amazonensis [11] = experiment: Inhibition of sterol biosynthesis in Leishmania mexicana amazonensis promastigotes assessed as reduction in endogenous 5-dehydro episterol level at 1 uM after 96 hrs by gas-liquid chromatography; format: functional; set-up: scale not given: the % may be the effect or the level left; outline: as §2
# Leishmania amazonensis [12] = experiment: Inhibition of sterol biosynthesis in Leishmania mexicana amazonensis promastigotes assessed as reduction in endogenous episterol level at 1 uM after 96 hrs by gas-liquid chromatography; format: functional; set-up: scale not given: the % may be the effect or the level left; outline: as §2
# Leishmania amazonensis [13] = experiment: Inhibition of sterol biosynthesis in Leishmania mexicana amazonensis promastigotes assessed as reduction in endogenous 5-dehydro episterol level at 10 uM after 96 hrs by gas-liquid chromatography; format: functional; set-up: scale not given: the % may be the effect or the level left; outline: as §2
# Leishmania amazonensis [14] = experiment: Inhibition of sterol biosynthesis in Leishmania mexicana amazonensis promastigotes assessed as reduction in exogenous cholesterol level at 10 uM after 96 hrs by gas-liquid chromatography; format: functional; set-up: scale not given: the % may be the effect or the level left; outline: as §2
# Leishmania amazonensis [15] = experiment: Inhibition of sterol biosynthesis in Leishmania mexicana amazonensis promastigotes assessed as reduction in endogenous episterol level at 10 uM after 96 hrs by gas-liquid chromatography; format: functional; set-up: scale not given: the % may be the effect or the level left; outline: as §2
# Leishmania amazonensis [16] = experiment: Inhibition of sterol biosynthesis in Leishmania mexicana amazonensis promastigotes assessed as reduction in exogenous cholesterol level at 3 uM after 96 hrs by gas-liquid chromatography; format: functional; set-up: scale not given: the % may be the effect or the level left; outline: as §2
# Leishmania amazonensis [17] = experiment: Inhibition of sterol biosynthesis in Leishmania mexicana amazonensis promastigotes assessed as reduction in endogenous episterol level at 3 uM after 96 hrs by gas-liquid chromatography; format: functional; set-up: scale not given: the % may be the effect or the level left; outline: as §2
# Leishmania amazonensis [18] = experiment: Inhibition of sterol biosynthesis in Leishmania mexicana amazonensis promastigotes assessed as reduction in endogenous 5-dehydro episterol level at 3 uM after 96 hrs by gas-liquid chromatography; format: functional; set-up: scale not given: the % may be the effect or the level left; outline: as §2
Compound,Activity (Leishmania amazonensis [1]) [%],IC50 [2] [µM],MIC (Leishmania amazonensis [3]) [µM],Activity (Leishmania amazonensis [4]) [%],IC50 (Squalene synthase) [µM],IC50 [5] [µM],IC50 (Leishmania donovani) [µM],IC50 (L6) [µM],Activity (Leishmania amazonensis [8]) [%],IC50 (Trypanosoma cruzi) [µM],IC50 (Plasmodium falciparum) [µM],other results
C1=C(c2ccc(OCc3ccccc3)cc2)C2CCN1CC2,24.2,1.1,0.3,52.9,0.25,0.1,1.1,47.2,22.9,3.1,4.8,Activity (Leishmania amazonensis [6]): 53%; Activity (Leishmania amazonensis [7]): 15.4%; Activity (Leishmania amazonensis [9]): 31.6%
COc1ccc2cc(C3=CN4CCC3CC4)ccc2c1,72.7,2.2,0.3,13.9,2.8,0.49,1.4,98.8,13.4,10.2,9,Activity (Leishmania amazonensis [10]): 41.2%; Activity (Leishmania amazonensis [11]): 43%; Activity (Leishmania amazonensis [12]): 15.8%
CCOC(=O)Cc1ccc(C#CC2(O)CN3CCC2CC3)cc1 (configuration not stated),,258,10,,0.66,0.97,17.3,> 287,,25.6,10,Activity (Leishmania amazonensis [13]): 18.9%; Activity (Leishmania amazonensis [14]): 62.3%; Activity (Leishmania amazonensis [15]): 18.8%; Activity (Leishmania amazonensis [16]): 28.4%; Activity (Leishmania amazonensis [17]): 23%; Activity (Leishmania amazonensis [18]): 48.6%
